Published values collected from several papers.
Protocols differ between the studies behind these lines.
Target: SRSF protein kinase 2 (SRPK2, Homo sapiens, UniProt P78362)

Structure (SMILES)	assay	conditions	remaining binding [%]
CCN1CCN(Cc2ccc(C(=O)Nc3ccc(C)c(Oc4ccc5c(c4)CC(=O)N5)c3)cc2C(F)(F)F)CC1	binding, competition with immobilised ligand	1 µM	100
O=C(N1CCS(=O)(=O)CC1)N1C[C@H](c2ccc(OC(F)(F)F)cc2)C[C@H](c2nc(C3CC3)no2)C1	cell-free assay, competition with immobilised ligand	1 µM	100
FC(F)(F)Oc1cccc(-c2cnc3ccc(-c4ccncc4)nn23)c1	binding, competition with immobilised ligand	5 µM	66
COc1cnc(Nc2cccc(S(N)(=O)=O)c2)nc1N1CCN(c2ccccc2)C(=O)C1	binding, competition with immobilised ligand	1 µM	89
O=C(c1ccc(Nc2ncc(Cl)c(-c3cc4ccccc4s3)n2)cc1)N1CCC(N2CCCC2)CC1	binding, competition with immobilised ligand	1 µM	99
CN(C)C(=O)Cn1cc(-c2nc(C3(c4ccc(-c5cnc(N)nc5)cc4)CC3)no2)cn1	cell-free assay, competition with immobilised ligand	1 µM	91
CN(C)c1nccc(-c2cnn3ncccc23)n1	binding	1 µM	100
C=CC(=O)N1CCC(C(=O)NCC(=O)N2CCN(c3nc(-c4cnc(N)nc4C(F)F)nc(N4CCOCC4)n3)CC2)CC1	binding, competition with immobilised ligand	1 µM	100
C[C@@H]1CN(c2cc(-c3nn(C)c4ccc(OC5(C)CC5)cc34)ncn2)C[C@H](C)O1	cell-free assay, competition with immobilised ligand	1 µM	88
Cc1cnc(Nc2ccc(C(=O)N3CCC(N4CCCC4)CC3)cc2)nc1-c1cc2ccccc2s1	binding, competition with immobilised ligand	1 µM	100
C[C@H]1CCN(c2nccc(-c3cnn4ncccc34)n2)C1	binding	1 µM	93
CC(=O)C1=C(C)N(c2cccc(C(F)(F)F)c2)C(=O)N[C@@H]1c1ccc(C#N)nc1	cell-free assay, competition with immobilised ligand	1 µM	100
CC1CCCN1c1nccc(-c2cnn3ncccc23)n1 (stereo not drawn)	binding	1 µM	100
O=C(NCCCN1CCOCC1)c1ccc(Nc2ncc(Cl)c(-c3ccc(Cl)s3)n2)cc1	binding, competition with immobilised ligand	1 µM	75
Cc1cnn2ncc(-c3ccnc(N(C)C)n3)c2c1	binding	1 µM	100
CCOC(=O)c1cc2cc(-c3cc(C(=O)NCc4ccc(C(=O)O)cc4)nn3C)ccc2[nH]1	cell-free assay, competition with immobilised ligand	0.1 µM	100
CN(CCCC(F)(F)F)c1nccc(-c2cnn3ncccc23)n1	binding	1 µM	100
O=C(Nc1c[nH]nc1C(=O)NC1CCNCC1)c1cc(F)cc(F)c1	binding, competition with immobilised ligand	1 µM	85
COc1ncc2cc3ccccc3nc2c1C#N	cell-free assay, competition with immobilised ligand	5 µM	100
O=C1NC(c2ccccn2)Sc2ccccc21 (stereo not drawn)	cell-free assay, competition with immobilised ligand	1 µM	100
N[C@H]1CCN(c2nccc(-c3cnn4ncccc34)n2)C1	binding	1 µM	62
